In ChEMBL document CHEMBL1141019, “New cyclic tetrapeptides from Nonomuraea sp. TA-0426 that inhibit glycine transporter type 1 (GlyT1)” (Bioorg Med Chem Lett, 2008) one finds IC50 data, which are given here for 11 compounds.

SMILES strings stand for the structures. Residues, ends and D or L forms follow the SMILES beside them.

The test concerns T98G. The test can be described thus: Inhibition of [3H]glycine uptake in human T98G cells. In kind it is functional, cell-based. A digest of the protocol: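 T98G cells (2 × 10⁴ cells/well) plated, held 24 h at 37 °C in humidified incubator; washed, then exposed at room temperature to 250 nM [³H]-glycine plus test sample for 15 min. Cells washed, lysed in 0.5 M NaOH, radioactivity read by scintillation counting. IC50 from nonlinear regression curve fit; means of two experiments.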
For orientation: IC50 means the concentration that gives 50% inhibition. High values mean weaker potency in that assay, low ones greater potency in that assay. Compound `CN(CC[C@@H](Oc1ccc(-c2ccccc2)cc1)c1ccc(F)cc1)CC(=O)O` returned an IC50 of 0.0048 µM.

On to `CC[C@H](C)[C@@H]1NC(=O)[C@H](Cc2cn(OC)c3ccccc23)NC(=O)[C@H](CCCCC(C)=O)NC(=O)[C@H]2CCCCN2C1=O`, for which the IC50 is 0.0718 µM.

Consider `CC[C@H](C)[C@@H]1NC(=O)[C@H](Cc2ccccc2)NC(=O)[C@H]([C@H](C)[C@@H](C)O)NC(=O)[C@H](C(C)C)NC1=O`, for which the IC50 amounted to 0.0055 µM.

With `CC[C@H](C)[C@@H]1NC(=O)[C@H](C(C)C)NC(=O)[C@H](Cc2ccccc2)NC(=O)[C@H]([C@H](C)[C@@H](C)O)NC1=O`, the IC50 was determined as 0.005 µM.

Compound `CC(C)[C@@H]1NC(=O)[C@H](Cc2ccccc2)NC(=O)[C@H]([C@H](C)[C@@H](C)O)NC(=O)[C@H](C(C)C)NC1=O` showed an IC50 of 0.004 µM.

Regarding `CC[C@H](C)[C@@H]1NC(=O)[C@H](Cc2ccccc2)NC(=O)[C@H]([C@H](CS(=O)(=O)O)C(C)=O)NC(=O)[C@H]([C@@H](C)CC)NC1=O`, the IC50 came to 0.0125 µM.

As to `CC[C@H](C)[C@@H]1NC(=O)[C@H](Cc2ccccc2)NC(=O)[C@H]([C@H](C)[C@@H](C)O)NC(=O)[C@H]([C@@H](C)CC)NC1=O`, inhibition was half-maximal at 0.0035 µM (IC50).

As for `CC[C@H](C)[C@H](N)C(=O)N[C@H](C(=O)N[C@H](C(=O)N[C@@H](Cc1ccccc1)C(=O)O)[C@@H](C)CC)[C@@H](C)CC` (H-IIIF-OH), the midpoint of inhibition, the IC50, lay at 16.4 µM.

On to `CC[C@H](C)[C@@H]1NC(=O)[C@H](Cc2ccccc2)NC(=O)[C@H]([C@@H](C)CC)NC(=O)[C@H]([C@@H](C)CC)NC1=O` (cyclo(FIII)), for which the half-maximal inhibitory concentration (IC50) was found to be 0.0212 µM.

On to `CC[C@H](C)[C@@H]1NC(=O)[C@H](Cc2ccccc2)NC(=O)[C@H]([C@@H](C)CC)NC(=O)[C@H]([C@@H](C)CC)NC(=O)[C@H]([C@@H](C)CC)NC1=O` (cyclo(FIIII)), for which it took 0.655 µM to reach half-maximal inhibition (IC50).

Take `CC[C@H](C)[C@@H]1NC(=O)[C@H](Cc2ccccc2)NC(=O)[C@H]([C@@H](C)CC)NC(=O)[C@H]([C@@H](C)CC)NC(=O)[C@H]([C@@H](C)CC)NC(=O)[C@H]([C@@H](C)CC)NC1=O` (cyclo(FIIIII)): the IC50 was 1.68 µM.
